Test results as given in ChEMBL document CHEMBL1128748, “Novel acridine-triazenes as prototype combilexins: synthesis, DNA binding, and biological activity” (J Med Chem, 1995).

Assays:
A2780 = experiment: Concentration required to inhibit the cell growth by 50 % after 96 hr […].; assay type: functional, cell-based; conditions: Homo sapiens, A2780, 96 h
Method in brief: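 A2780 cells in DMEM with 10% FCS, glutamine, insulin and hydrocortisone, plated at (0.1–5) × 10³ per well and attached overnight. DMSO stocks (≤0.5% v/v) were diluted in pH 7.0 buffer. Continuous drug exposure for 96 h. TCA fixation, sulforhodamine B staining, Tris solubilization, absorbance at 540 nm. IC50 taken against solvent-treated drug-free controls.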

Calf thymus DNA [1] = experiment: Change in DNA-melting (deltaTm) with calf thymus DNA at […]; assay type: functional; conditions: Bos taurus
Method in brief: (§1)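 Thermal denaturation in stoppered quartz cuvettes. DNA in 10 mM sodium phosphate, 1 mM EDTA, at pH 6.00 (CT-DNA, poly(dA-dT), poly(dG-dC)) or pH 7.00 (CT-DNA only). Working DNA 100 μM; ligand added in DMSO to 20 μM final (drug:DNA 1:5). DMSO up to 6.25% v/v, with linear correction. Heated at 1 °C/min and followed by A260. ΔTm is ligand minus drug-free control, mean of three.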

Nucleic Acid [2] = experiment: Induced change in DNA-melting (deltaTm) with [poly(dA-dT)]2 at […]; assay type: functional; method in brief: as §1
Nucleic Acid [3] = experiment: Inhibitory concentration against DNA-bound ethidium for cytotoxicity; assay type: functional
Calf thymus DNA [4] = experiment: Change in DNA-melting (deltaTm) with calf thymus DNA at pH 7.0; assay type: functional; conditions: Bos taurus; method in brief: as §1
Calf thymus DNA [5] = experiment: Inhibitory concentration against ethidium in DNA-binding assay; assay type: nucleic-acid assay; conditions: Bos taurus
Method in brief: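 Ethidium displacement from CT-DNA at pH 5.0 (9.3 mM NaCl, 2 mM NaOAc, 0.1 mM EDTA), with 1.26 μM ethidium bromide and 1 μM CT-DNA, 20 °C. Drug added serially from about 5 mM DMSO stock. Excitation 546 nm, emission 595 nm. CC50 is the concentration halving bound-ethidium fluorescence, mean of three.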

Nucleic Acid [6] = experiment: Inhibitory concentration against ethidium in DNA-binding assay with [poly(dA-dT)]2 (synthetic oligonucleotide); assay type: nucleic-acid assay
Method in brief: (§2)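 Quenching of DNA-bound ethidium at pH 5.0 (9.3 mM NaCl, 2 mM NaOAc, 0.1 mM EDTA, ionic strength 0.01 M). Synthetic DNA 20 μM with 2 μM ethidium bromide, 20 °C. Drug added serially from about 5 mM DMSO stock. Excitation 546 nm, emission 595 nm. Q is the drug concentration giving 50% fluorescence loss, mean of three.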

Nucleic Acid [7] = experiment: Inhibitory concentration against ethidium in DNA-binding assay with [poly(dG-dC)]2 (synthetic oligonucleotide); assay type: nucleic-acid assay; method in brief: as §2
L1210 [8] = experiment: Concentration required to inhibit the cell growth by 50 % after 48 hr in L1210 leukemic cells.; assay type: functional, cell-based; conditions: Mus musculus, L1210, 48 h
Method in brief: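 Mouse L1210 leukemia cells at 5 × 10³ cells/mL. Exposed to drug for 48 h at 37 °C; stocks held ≤0.5% v/v DMSO. Surviving cells were counted with a Coulter counter against drug-free controls to give IC50. Run in duplicate.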

Nucleic Acid [9] = experiment: Induced change in DNA-melting (deltaTm) with [poly(dG-dC)]2 at […]; assay type: functional; method in brief: as §1
Calf thymus DNA [10] = experiment: Induced change in DNA-biphasic melting (deltaTm) with calf thymus DNA at pH 7.0; assay type: functional; conditions: Bos taurus; method in brief: as §1
Calf thymus DNA [11] = experiment: Induced change in DNA-biphasic melting (deltaTm) with calf thymus DNA at […]; assay type: functional; conditions: Bos taurus; method in brief: as §1
L1210 [12] = experiment: Inhibitory concentration against L1210 leukemic cell proliferation over 24 hr; conditions: Mus musculus, L1210, 24 h
Calf thymus DNA [13] = experiment: (§3) Induced change in DNA-melting (deltaTm) with calf thymus DNA at pH 7.0; assay type: nucleic-acid assay; conditions: Bos taurus; method in brief: as §1
Nucleic Acid [14] = experiment: Induced change in DNA-melting (deltaTm) with [poly(dA-dT)]2 at pH 65.0; assay type: functional; method in brief: as §1
Calf thymus DNA [15] = experiment: as §3; assay type: functional; conditions: Bos taurus; method in brief: as §1
Calf thymus DNA [16] = experiment: Induced change in DNA-melting (deltaTm) with calf thymus DNA at […]; assay type: functional; conditions: Bos taurus; method in brief: as §1

SMILES | IC50 (A2780) [µM] | Tm shift (Calf thymus DNA [1]) [°C] | Tm shift (Nucleic Acid [2]) [°C] | CC50 (Nucleic Acid [3]) [µM] | Tm shift (Calf thymus DNA [4]) [°C] | Q (Calf thymus DNA [5]) [µM] | Q (Nucleic Acid [6]) [µM] | Q (Nucleic Acid [7]) [µM] | IC50 (L1210 [8]) [µM] | Tm shift (Nucleic Acid [9]) [°C] | Tm shift (Calf thymus DNA [10]) [°C] | Tm shift (Calf thymus DNA [11]) [°C] | IC50 (L1210 [12]) [µM] | Tm shift (Calf thymus DNA [13]) [°C] | Tm shift degreeC (Nucleic Acid [14]) [°C] | Tm shift (Calf thymus DNA [15]) [°C] | Tm shift (Calf thymus DNA [16]) [°C]
Cc1nc(-c2c3ccccc3nc3ccccc23)sc1CCOC(=O)c1ccc(N)cc1 | > 100 | 1.1 | 0.8 | 230 | 0.4 | 20 | 24 | 17 | – | – | – | – | – | – | – | – | –
CC(=O)c1ccc(N/N=N/c2ccc(C(=O)OCCc3sc(-c4c5ccccc5nc5ccccc45)nc3C)cc2)cc1 | > 100 | – | – | 123 | – | 25 | 19 | 33 | 100 | – | – | – | – | – | – | – | –
Nc1ccc2c(-c3ccccc3)c3ccc(N)cc3nc2c1 | 1.2 | 11.7 | 20.3 | – | 6.9 | 19 | 22 | 16 | 2 | 3.3 | – | – | – | – | – | – | –
Cc1nc(-c2c3ccccc3nc3ccccc23)sc1CCO | > 100 | 1 | 0.7 | 190 | < 0.2 | 21 | 22 | 19 | – | < 0.2 | – | – | – | – | – | – | –
Cc1nc(-c2c3ccccc3nc3ccccc23)sc1CCOC(=O)c1ccc(/N=N/Nc2ccc(C(=O)OCCN(C)C)cc2)cc1 | 3.1 | – | 1.7 | 3.6 | – | 35 | 16 | 66 | 3.2 | < 0.2 | 1.8 | 3 | – | – | – | – | –
COc1cc(NS(C)(=O)=O)ccc1Nc1c2ccccc2nc2ccccc12 [AMSACRINE] | 0.1 | – | 4 | 8.9 | 1 | 3.8 | 25 | 4.5 | – | – | – | – | 0.05 | – | – | – | –
Cc1nc(-c2c3ccccc3nc3ccccc23)sc1CCOC(=O)c1ccc(N/N=N/c2ccc(C(=N)N)cc2)cc1 | 16 | – | 2.4 | 2.9 | – | 18 | 12 | 31 | 66 | – | – | – | – | – | – | – | –
Cc1nc(-c2c3ccccc3nc3ccccc23)sc1CCOC(=O)c1ccc(/N=N/Nc2cccc(C(=O)OCCN(C)C)c2)cc1 | 3.8 | – | 1.6 | 1.2 | – | 17 | 14 | 34 | 3 | < 0.2 | – | 2.1 | – | – | – | – | –
c1ccc2nc3ccccc3cc2c1 [ACRIDINE] | > 100 | 1.7 | 0.7 | 142 | 0.7 | 24 | 26 | 22 | 45 | 0.8 | – | – | – | – | – | – | –
Cc1nc(-c2c3ccccc3nc3ccccc23)sc1CCOC(=O)c1ccc(N/N=N/c2ccc(C(=O)OCCN3CCCCC3)cc2)cc1 | 3.9 | 2.4 | 1.9 | 3.2 | – | 27 | 14 | 52 | 6.2 | 0.2 | – | – | – | 1.5 | – | – | –
c1ccc(-c2c3ccccc3nc3ccccc23)cc1 | > 100 | 1.3 | – | 175 | 0.4 | 22 | 23 | 18 | 80 | 0.4 | – | – | – | – | 0.6 | – | –
N=C(N)c1ccc(/N=N/Nc2ccc(C(=N)N)cc2)cc1 [DIMINAZENE] | – | 9.3 | – | 4.4 | 7.9 | 9 | 5 | 19 | 32 | – | – | – | – | – | – | – | –
Nc1ccc2c(=O)c3ccc(N)cc3[nH]c2c1 | > 100 | – | – | – | – | – | – | – | 67 | – | – | – | – | – | – | – | –
Cc1nc(-c2c3ccccc3nc3ccccc23)sc1CCOC(=O)c1ccc(N/N=N/c2ccc(C(N)=O)cc2)cc1 | 5.3 | – | – | 96 | – | 26 | 21 | 36 | 28 | – | – | – | – | – | – | – | –
Cc1nc(-c2c3ccccc3nc3ccccc23)sc1CCOC(=O)c1ccc(N/N=N/c2ccc(C(=O)OCCN3CCCC3)cc2)cc1 | 3.5 | 2.9 | 1.5 | 2.8 | 1.4 | 26 | 15 | 45 | 3.4 | 0.3 | – | – | – | – | – | – | –
O=C(OCCN1CCOCC1)c1ccc(/N=N/Nc2ccc(C(=O)OCCN3CCOCC3)cc2)cc1 | – | 3.6 | – | 6.8 | – | 15 | 14 | 17 | > 100 | – | – | – | – | – | – | 1.4 | –
Nc1ccc2cc3ccc(N)cc3nc2c1 [PROFLAVINE] | 0.47 | – | 24.4 | – | 11.5 | 20 | 24 | 14 | 2.7 | 7 | – | – | – | – | – | – | 16.4
O=C(OCCN1CCCCC1)c1ccc(/N=N/Nc2ccc(C(=O)OCCN3CCCCC3)cc2)cc1 | – | 14.5 | – | 5.7 | – | 13 | 11 | 14 | > 100 | – | – | – | – | 7.7 | – | – | –
Cc1nc(-c2c3ccccc3nc3ccccc23)sc1CCOC(=O)c1ccc(N/N=N/c2ccc(C(=O)OCCN3CCOCC3)cc2)cc1 | 2.6 | – | 0.9 | 6.1 | – | 28 | 17 | 39 | 32 | – | – | 2.4 | – | – | – | – | –
